Sampled rows, rich in hits. Any-hit rate of the full collection: about 3.8%.
MPTP inh: blocks calcium-induced mitochondrial swelling; AID 602449; 1.4% of 360,000 active; isolated mouse mitochondria, Ca2+ swelling absorbance, 30 min; inhibition, % at 10 µM;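 active = inhibition of 50% or more, scaled per plate between neutral and stimulator controls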;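 note: 0% = DMSO wells given calcium and 100% = 1 mM EGTA wells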
OX1R antag-1: blocks the human orexin 1 receptor | OX1R-expressing cells, FRET antagonist read-out | 1.8% of 330,000 active | inhibition, % at 6.6 µM; in the data active = inhibition mostly above about 38%, no sharp cut-off; inactive = mostly below about 40%;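 note: 0% = agonist challenge alone and 100% = reference antagonist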
Target sequence (O43613 whole entry, looked up): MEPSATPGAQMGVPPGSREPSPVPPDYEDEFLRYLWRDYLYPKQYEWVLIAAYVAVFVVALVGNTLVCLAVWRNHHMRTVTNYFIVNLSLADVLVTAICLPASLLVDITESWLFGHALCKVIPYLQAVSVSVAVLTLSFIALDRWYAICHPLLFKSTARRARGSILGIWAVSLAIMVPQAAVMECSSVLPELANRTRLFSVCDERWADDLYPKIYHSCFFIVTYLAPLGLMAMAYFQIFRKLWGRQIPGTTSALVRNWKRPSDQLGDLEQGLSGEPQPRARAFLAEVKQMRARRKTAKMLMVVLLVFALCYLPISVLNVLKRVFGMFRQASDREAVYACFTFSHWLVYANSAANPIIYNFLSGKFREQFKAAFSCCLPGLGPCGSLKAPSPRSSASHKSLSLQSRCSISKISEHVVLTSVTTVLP
CHO parental Ca: signal in parental CHO cells, OX1R antagonist counter-screen; parental CHO-K1, ATP-induced calcium, Fluo-8 fluorescence; inhibition, % at 5.6 µM; 0.63% of 330,000 active; AID 463079;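 active = inhibition above that plate's mean sample inhibition plus 3 SD, cut at about 26% in these data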;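 note: 0% = ATP-challenged DMSO wells and 100% = DMSO wells without ATP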
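test system = CHO parental line | reagent = ATP stimulus | measured by = intracellular calcium via Fluo-8 no-wash fluorescent dye | control set = ATP and no-ATP DMSO wells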
GPR7 antagonist: antagonists of human GPR7 (neuropeptides B/W receptor 1); P48145; GPR7-expressing cells, fluorescence antagonist assay; inhibition, % at 4.4 µM; 1.1% of 290,000 active; AID 1861; in the data active = inhibition above about 16%, passing the limit was not always enough;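 note: cells stimulated with the agonist NPW; 0% = agonist with vehicle and 100% = vehicle without agonist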
OX1R antag-2: human HCRTR1 antagonism; O43613; CHO/OX1R cells, Fluo-8 calcium fluorescence, orexin A; inhibition, % at 5 µM; 0.43% of 330,000 active; AID 434989;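 active = inhibition above its plate's threshold, mean inhibition of all tested compounds on the plate plus 3 SD, cut at about 37% in these data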;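 note: 0% = orexin A challenge wells and 100% = SB-334867-A antagonist wells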
Rh123 counter: mitochondrial membrane potential, counter-screen. shares compounds with MPTP inh. isolated mitochondria, Rhodamine 123 fluorescence. inhibition, % at 10 µM. 78% of 5,000 active. AID 624504; in the data active = inhibition above about 22%;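 note: 0% = DMSO vehicle and 100% = positive control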
MPTP swell DR: dose response confirmation of mitochondrial permeability transition pore inhibitors. shares compounds with MPTP inh. isolated mitochondria swelling, absorbance. IC50, µM. 58% of 780 active; in the data active = IC50 below about 20 µM
MPTP cs DR: MPTP inhibitor counter-screen activity, dose response. shares compounds with MPTP inh. isolated mitochondria counterscreen, fluorescence read-out. IC50, µM. 49% of 780 active. AID 651564; in the data active = IC50 below about 80 µM
* = called active by the depositor; . = not tested or not shown.

SMILES	MPTP inh	OX1R antag-1	CHO parental Ca	GPR7 antagonist	OX1R antag-2	Rh123 counter	others
Clc1nssc1=Nc1ccc(Br)cc1	7.6	.	.	-7.8	.	.
Nc1nc(Nc2ccccc2)nc(NCc2ccco2)c1[N+](=O)[O-]	1.8	25.8	-22.3	-24.5	-43.0	.
O=C(COc1ccc(Cl)cc1Cl)Nc1ccccc1NS(=O)(=O)c1cccs1	65.9*	52.1*	19.5	-12.3	-10.8	78.9*
CCN(CC)c1ccc(/C=C2/C(=O)c3ccc(C(=O)O)cc3C2=O)cc1	71.8*	33.1	46.1	-0.6	82.7*	-34.3
O=C(Nc1ccc(Cl)c(Cl)c1)N1CCSCC1	19.5	33.2	5.0	3.7	-16.7	.
CCCCn1c(N)c(-c2nc3ccccc3s2)c2c([N+](=O)[O-])nn(CC)c(=O)c21	92.2*	6.4	-14.2	-6.8	-32.1	-5.2	MPTP swell DR=19.8*;MPTP cs DR=18.4*
O=S(=O)(NCC(Nc1ccc(Cl)cc1)c1ccccc1)c1ccc(Cl)cc1 (configuration not stated)	86.8*	2.6	-11.5	-9.7	9.9	84.6*
Fc1ccc(NC(=S)NCc2ccccc2Cl)cc1	92.4*	15.2	-2.2	-9.4	2.4	76.0*
CCOC(=O)c1c(NC(=O)CSc2c[nH]c3ccccc23)sc2c1CCCC2	2.0	1.5	0.3	-2.4	-18.9	.
COc1cc2ccccc2cc1C(=O)N(CCN(C)C)c1nc2ccc(C)cc2s1	1.7	6.1	-29.2	16.0	-24.9	.
COc1cccc(Oc2nnnn2-c2ccccc2)c1	4.1	7.8	-1.2	8.7	-9.3	.
CC(=O)Nc1ccc(S(=O)(=O)Oc2cccc(N3C(=O)C4CC=CCC4C3=O)c2)cc1 (configuration not stated)	4.1	17.9	-0.9	7.3	-2.4	.
CC1CCCCC1NC(=S)Nc1ccc(Cl)cc1Cl (configuration not stated)	92.8*	38.0	5.1	-13.1	-6.4	86.8*
CCc1nc(NCCN)c(C#N)c2c1CSC(C)(C)C2	80.4*	6.6	-24.5	1.4	-15.7	-9.7	MPTP swell DR=16.9*;MPTP cs DR=>80
CCc1ccc(NC(=O)c2ccc(F)c(S(=O)(=O)N(CC)c3ccccc3)c2)cc1	62.1*	24.8	33.8	-18.2	0.0	76.1*
CCC(C)c1ccc(NC(=O)COc2c(F)c(F)c(C(F)(F)F)c(F)c2F)cc1 (configuration not stated)	83.3*	10.7	-1.1	-13.3	-32.2	95.2*
O=C(O)CC(NC(=O)C12CC3CC(CC(C3)C1)C2)c1ccc(OC2CCCC2)cc1 (configuration not stated)	-0.9	4.6	-18.7	-17.0	-13.8	.
CCN1C(=O)S/C(=C/c2ccc(Sc3nc4ccccc4[nH]3)o2)C1=O	80.4*	42.7	-13.2	1.1	14.1	76.2*
O=[N+]([O-])c1ccc(/C=C/c2nc3ccc([N+](=O)[O-])cc3[nH]2)cc1	97.7*	4.4	-2.0	-2.2	-3.6	64.3*
CCCCc1ccc(-n2nnnc2SCC(=O)Nc2cc(OC)c([N+](=O)[O-])cc2C)cc1	63.6*	8.1	-18.1	1.9	-17.2	53.5*
CC1Cc2cc(S(=O)(=O)NCc3ccccc3)ccc2N1C(=O)C1CCC1 (configuration not stated)	72.2*	19.0	0.1	-10.2	-6.9	53.2*
CCN(CC)C(=O)Nc1cnc2ccccc2c1	0.1	3.3	-1.8	0.8	-16.2	.
N#Cc1c(-c2ccc(Cl)cc2)n(O)c2ccccc12	95.6*	.	.	.	.	99.6*
CC(C)N1CCC1(C)C(=O)Nc1cccc(C#N)c1 (configuration not stated)	-1.0	.	.	.	.	.

Bioassay records deposited in PubChem by several laboratories.
